This is a sample that favours compounds with a hit; in the whole collection about 3.1% have one here.
KCNQ1 act = potentiates or activates the human KCNQ1 potassium channel; P51787; AID 2648; 310,000 compounds, 0.35% hits; B-score at 10 µM; CHO-K1 KCNQ1, thallium flux FluxOR fluorescence; active compounds read high;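 active means fluorescence ratio B-score, a plate-corrected score, at least three library SD, with initial intensity B-score within 5 SD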
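System: CHO-K1 cells stably expressing KCNQ1 / Medium: assay buffer for compound exposure, DMSO matched across wells / Reagent: thallium- and potassium-containing depolarizing buffer / Compound: one concentration, matched DMSO / Incubation: 20 min compound pretreatment at room temperature / Measured by: kinetic FluxOR fluorescence, 10 s baseline plus 110 s post-stimulus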
KCNQ1 block = inhibitors of human KCNQ1 potassium channel | B-score at 10 µM | CHO-K1 KCNQ1, FluxOR thallium flux fluorescence; active compounds read high | 310,000 compounds, 1.3% hits;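 active means compounds whose thallium flux B-score, printed positive for inhibition, exceeds three library SD while starting fluorescence stays within three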;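 further: channel opened by potassium depolarization with thallium stimulus after 20 min compound exposure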
KCNK9 inh = blocks the human KCNK9 two-pore domain potassium channel | HEK293 KCNK9, FluxOR thallium flux fluorescence; active compounds read low | Q9NPC2 | AID 488922 | B-score at 10 µM | 310,000 compounds, 1.2% hits;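 active means ratio B-score over 3 SD below the library mean, with starting fluorescence within 5 SD of its mean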;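 further: negative B-score means less thallium flux so channel inhibition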
hERG rescue = hERG (human) protection from proarrhythmic block; CHO-hERG, FluxOR thallium flux, dofetilide IC70 present; activation (rescue from dofetilide block), less the hit threshold, % at 10 µM; 310,000 compounds, 0.51% hits; AID 1511;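 active means activation above the mean of controls blocked by dofetilide plus 5 SD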;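 further: thallium influx through hERG after potassium depolarization seen as dye fluorescence rise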
KCNK3 block = human KCNK3 channel inhibition, primary screen | 340,000 compounds, 0.84% hits | B-score at 10 µM | AID 602410 | CHO-KCNK3 thallium flux, FluxOR fluorescence; active compounds read low;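 active means B-score under library mean minus 4 SD, starting fluorescence ratio at most library mean plus 5 SD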;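 further: more negative B-score means stronger inhibition of thallium flux through KCNK3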
KCNQ1 inh valid = human KCNQ1 channel inhibition, validation assay; KCNQ1 cell line, FluxOR thallium flux fluorescence; shares compounds with KCNQ1 block; inhibition, % at 10 µM; 1,600 compounds, 93% hits;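 active means primary screen active, with duplicate mean exceeding buffer control mean plus 3 SD of buffer wells, cut at about 28% in these data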;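 further: 0% = buffer control ratio and 100% = XE991 inhibitor control ratio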
CHO KCNQ1 ctr = counter-screen for KCNQ1 inhibitors: effect in parental CHO cells | shares compounds with KCNQ1 block | parental CHO-K1, FluxOR thallium flux fluorescence ratio; active compounds read low; zero means no signal rise above baseline | fluorescence ratio (Tl flux) at 10 µM | 1,600 compounds, 21% hits;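 active means mean of duplicate thallium-flux fluorescence ratios in parental host cells more than 5 SD below the buffer control mean, cut at about 0.38 in these data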;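 further: ratio is peak minus minimum fluorescence divided by baseline fluorescence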
KCNQ2 inh = KCNQ1 inhibitor that also blocks rat KCNQ2 channel | shares compounds with KCNQ1 block | KCNQ2 cells, FluxOR thallium flux fluorescence | inhibition, % at 10 µM | 1,600 compounds, 71% hits | AID 651746;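 active means mean percent inhibition of the KCNQ2 thallium signal more than 5 SD above the buffer-only control wells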;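 further: KCNQ2 expressed in CHO cells; 0% = buffer control wells and 100% = XE-991 inhibitor control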
Target sequence (O88943 whole entry, looked up): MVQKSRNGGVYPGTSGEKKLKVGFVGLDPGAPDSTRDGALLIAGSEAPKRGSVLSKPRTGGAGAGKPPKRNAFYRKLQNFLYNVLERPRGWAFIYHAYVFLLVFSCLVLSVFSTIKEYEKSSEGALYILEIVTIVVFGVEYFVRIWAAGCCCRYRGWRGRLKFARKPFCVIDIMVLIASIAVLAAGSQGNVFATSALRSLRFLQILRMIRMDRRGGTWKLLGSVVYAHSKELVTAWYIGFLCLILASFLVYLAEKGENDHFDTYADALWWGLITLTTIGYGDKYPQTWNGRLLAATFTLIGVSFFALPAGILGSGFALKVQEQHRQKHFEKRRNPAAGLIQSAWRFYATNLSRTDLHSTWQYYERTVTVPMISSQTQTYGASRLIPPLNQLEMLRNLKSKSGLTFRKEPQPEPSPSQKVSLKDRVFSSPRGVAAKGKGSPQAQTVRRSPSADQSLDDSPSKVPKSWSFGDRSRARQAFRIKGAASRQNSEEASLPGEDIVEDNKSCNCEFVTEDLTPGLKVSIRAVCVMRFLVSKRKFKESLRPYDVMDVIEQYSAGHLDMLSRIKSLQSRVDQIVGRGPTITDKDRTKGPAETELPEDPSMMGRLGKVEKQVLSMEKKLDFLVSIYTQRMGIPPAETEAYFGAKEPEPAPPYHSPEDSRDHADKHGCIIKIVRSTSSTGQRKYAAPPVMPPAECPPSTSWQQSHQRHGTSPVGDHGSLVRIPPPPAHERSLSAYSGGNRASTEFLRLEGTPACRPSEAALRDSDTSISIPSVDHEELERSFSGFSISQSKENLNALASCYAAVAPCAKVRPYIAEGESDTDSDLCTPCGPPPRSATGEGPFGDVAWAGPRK
KCNQ1 KCNE1 spec = KCNQ1 inhibitor that also blocks human KCNQ1/KCNE1 channel. shares compounds with KCNQ1 block. KCNQ1/KCNE1 cells, FluxOR thallium flux fluorescence. inhibition, % at 10 µM. 1,600 compounds, 77% hits. AID 652147;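 active means mean percent inhibition of duplicate wells above the buffer-only control mean plus 3 SD of those controls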;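 further: 0% = buffer only wells and 100% = XE-991 inhibitor control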
An asterisk follows results filed as active; i = inactive; . = no result given; ! = a repeat was not active.

SMILES	KCNQ1 act	KCNQ1 block	KCNK9 inh	hERG rescue	KCNK3 block	others
C[C@]1(O)CC[C@H]2[C@@H]3CCC4=CC(=O)CC[C@]4(C)[C@@]3(F)[C@@H](O)C[C@@]21C	.	.	.	.	-9.8*
Cc1cccc(CN2CCCN(Cc3ccc(Cl)cc3)S2(=O)=O)c1	i	i	i	-5	i
Cc1ccc(NC(=O)c2cc(-c3ccccc3)n(CCCN3CCOCC3)c2C)cc1	i	6*	i	-8	i	KCNQ1 inh valid=81*;CHO KCNQ1 ctr=0.45;KCNQ2 inh=62%*;KCNQ1 KCNE1 spec=125%*
CC(CC(C)(C)N1CC1)=NO	.	.	.	.	i
CCN(CC(=O)Nc1ccc(C#N)c(Cl)c1)CC(=O)NC(C)(C)C	i	i	i	-2	i
Cc1c(OC(=O)N(C)C)ccc2c1O/C(=C\c1ccco1)C2=O	i	i	i	-7	i
Cn1cc(C(=O)NCc2ccccc2)c2ccccc21	i	i	i	3	i
CCc1cccc(CC)c1NC(=S)N1CC2CC(C1)c1cccc(=O)n1C2 (centres undefined)	i	i	i	-6	i
O=C(CCN1CC1)OCCOC(=O)CCN1CC1	.	.	.	.	i
CN1CCN(c2ccc([N+](=O)[O-])c3no[n+]([O-])c23)CC1	i	10*	i	-36	i
CC(C)(C)c1nc(N2CCN(C(=O)c3ccco3)CC2)c2nnn(Cc3ccccc3Cl)c2n1	i	7*	i	-12	i	KCNQ1 inh valid=116*;CHO KCNQ1 ctr=0.36*;KCNQ2 inh=101%*;KCNQ1 KCNE1 spec=136%*
Cc1ccc2c(c1)C1CN(C)CCC1N2C(=O)Nc1cccc(Cl)c1 (centres undefined)	i	7*	i	-13	i	KCNQ1 inh valid=0;CHO KCNQ1 ctr=0.49;KCNQ2 inh=i;KCNQ1 KCNE1 spec=i
CCCCC/C(=N/O)c1c(C)[nH]c2ccccc12	i	i	i	-4	i
C[C@]12CCC3C(CC[C@H]4C[C@H](O)[C@H](O)C[C@]34C)C1CC[C@@H]2O (some centres undefined)	.	.	.	.	i
COc1cccc(OP(=O)(Nc2ccccc2)Oc2cccc(OC)c2)c1	i	i	i	-5	-9.1*
Oc1cc(Cl)ccc1Oc1ccc(Cl)cc1Cl	i	9*	-7.3*	-6	i	KCNQ1 inh valid=52*;CHO KCNQ1 ctr=0.46;KCNQ2 inh=i;KCNQ1 KCNE1 spec=86%*
Cc1ccc(S(=O)(=O)NC(Cc2cnc[nH]2)C(=O)O)cc1 (centres undefined)	i	i	i	10*	i
COC(=O)c1cn(C(=O)c2cccc3ccccc23)c2ccccc12	i	i	i	-14	i
[Cl][Pt+2][Cl].[NH-]C1CCCCC1[NH-] (centres undefined)	.	.	.	.	i
N#CC1=C(N)Oc2c(c(=O)oc3ccccc23)C1c1cccnc1 (centres undefined)	i	i	i	18*	i
Cn1c(O)c(/C=C/C=Nc2ccccc2)c(=O)n(C)c1=O	i	i	i	-11	i
CCC1([N+](=O)[O-])COP(=O)(NCc2cccnc2)OC1 (centres undefined)	.	.	.	.	i
Cc1ccc(NP(=O)(Oc2ccccc2F)Oc2ccccc2F)cc1C	i	i	i	-12	i
Cc1cc(N2CCCC2)ccc1C=C(C#N)C#N	i	12*	-6.7*	-27	i
COc1ccc(-n2c(/C=C/c3cccc(F)c3)nc3ccccc3c2=O)c(OC)c1	i	i	i	-6	i
SMILES	KCNQ1 act	KCNQ1 block	KCNK9 inh	hERG rescue	KCNK3 block	others
Cn1cccc1/C=C1\C(=O)NC(=O)N(Cc2ccco2)C1=O	i	i	i	-9	i
Cc1c(Cl)cccc1NC(=S)N1CC2CC(C1)c1cccc(=O)n1C2 (centres undefined)	30*	i	i	-4	i
CC(C)(C)c1ccc(CSc2cnn(C(C)(C)C)c(=O)c2Cl)cc1	i	11*	i	-15	i
CN(CC=CCN(C)P(=S)(N1CC1)N1CC1)P(=S)(N1CC1)N1CC1	.	.	.	.	i
COc1cc(CN=C(C)c2c(O)n(C3CCCCC3)c(=O)[nH]c2=O)cc(OC)c1	i	6*	i	-8	i	KCNQ1 inh valid=0;CHO KCNQ1 ctr=0.5;KCNQ2 inh=80%*;KCNQ1 KCNE1 spec=i
CCCCn1c(=O)c(C(=O)Nc2cnccn2)c(O)c2ccccc21	i	9*	i	-40	i
COc1cccc(NP(=O)(Oc2ccc(Cl)cc2)Oc2ccc(Cl)cc2)c1	i	i	-6.7*	-4	i
CSc1ccc(C(=O)C2CCCN(Cc3cccnc3)C2)cc1 (centres undefined)	i	i	i	-8	i
O=P(Nc1ccccc1)(Nc1ccccc1)Oc1ccc(Cl)cc1	i	i	i	-30	i
c1ccc2c(c1)[IH]c1ccccc1-2	.	.	.	.	i
CN1CCN(c2ccc(S(C)(=O)=O)cc2[N+](=O)[O-])CC1	i	i	i	-3	i
Brc1ccc2[nH]cc(C=NN3CCCCCC3)c2c1	.	.	.	.	i
COCCNC(=O)c1c(N)n(CCC(C)C)c2nc3ccccc3nc12	i	i	i	-16	i
CCCCn1c(=O)c(C(=O)NCc2ccccc2OC)c(O)c2ccccc21	i	7*	i	-10	i	KCNQ1 inh valid=56*;CHO KCNQ1 ctr=0.47;KCNQ2 inh=76%*;KCNQ1 KCNE1 spec=48%*
CCCC/C(=N\O)c1c[nH]c2ccccc12	i	i	-7.5*	1	i
COC(/C(C)=C/C=C/C(C)=C/c1coc(C)n1)C(C)C1CC(O)C2(C)OC2C=CC(C)C2CC(CC(=O)O2)CC2OC2C(=O)O1 (centres undefined)	.	.	.	.	i
CCC(=NCCOc1ccc(Cl)cc1)c1c(O)n(C)c(=O)n(C)c1=O	i	7*	i	-31	i	KCNQ1 inh valid=122*;CHO KCNQ1 ctr=0.34*;KCNQ2 inh=114%*;KCNQ1 KCNE1 spec=144%*
CCOC(=O)c1cc2c(cn1)[C@@H](CCO)NC2	.	.	.	.	i
CC1(C)CSC(=NCc2ccccc2)N1	7*	i	i	-6	i

Screens deposited in PubChem BioAssay by Johns Hopkins Ion Channel Center.
